STAT1 act: STAT1 signaling activators, primary screen, cell-based, HTS, luciferase reporter; NIH 3T3 STAT1-luciferase reporter, IFN-gamma, luminescence; 100% = IFN-gamma alone, no compound; activation (% of control), % at 5.5 µM; hit rate 2.6% among 200,000; AID 932, 2007;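 active = activation above the screen-wide mean activation plus 3 SD, cut at about 130% in these data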;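 also: raw ratio to IFN-gamma control signal so 100% means no change and 0% no light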
STAT3 inh: IL-6 driven STAT3 reporter inhibitors, primary screen, U3A cells, luciferase, luminescence, MLSCN library; IL-6 STAT3-luciferase reporter; host cell line lacks STAT1; inhibition, % at 5.5 µM; hit rate 0.89% among 190,000; AID 862, 2007;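 active = inhibition above the mean inhibition across all screened compounds plus 3 SD, cut at about 44% in these data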;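 also: 0% = DMSO only wells and 100% = 100 µM nifuroxazide control wells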
STAT1 blocker: STAT1 signaling inhibitors, primary screen, cell-based, HTS, luciferase reporter; NIH 3T3 STAT1-luciferase reporter, IFN-gamma, luminescence; inhibition, % at 5.5 µM; hit rate 0.35% among 200,000; AID 920, 2007;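 active = inhibition above a set limit, the mean inhibition across all tested compounds plus 3 SD, cut at about 34% in these data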;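 also: 0% = IFN-gamma with DMSO and 100% = IFN-gamma with 300 µM nifuroxazide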
STAT3 act: IL-6 driven STAT3 reporter potentiators, primary screen, U3A cells, luciferase, luminescence, MLSCN library | IL-6 STAT3-luciferase reporter; 100% = signal with IL-6 EC80 alone | activation (% of control), % at 5.6 µM | hit rate 0.91% among 190,000;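 active = activation above the screen-wide mean of compound activation plus 3 SD, cut at about 130% in these data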;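 also: 0% = background luminescence of wells with medium and substrate only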
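Material: STAT3-luciferase reporter U3A cells. Controls: IL-6-treated wells, 100% activation. Read-out: % activation versus median of IL-6-stimulated wells. Probe or stimulus: IL-6 stimulus at 33 ng/mL final. Timing: compound 1 h, then IL-6 6 h at 37 °C. Signal: reporter luminescence signal.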
Active calls of the source: *. Shown are actives, neighbours in structure and some others; about 4.3% of the full set was active somewhere.

SMILES	STAT1 act	STAT3 inh	STAT1 blocker	STAT3 act
O=C(Nc1ccc(Oc2ccccc2)cc1)C1CC1	105	6	-6	96
CCOC(=O)c1[nH]c2ccccc2c1NC(=O)CN(C)C	95	-3	6	106
CCN(CC)c1ccc2cc(-c3nnc(-c4ccc(Br)cc4)o3)c(=O)oc2c1	114	-2	-16	102
CC(NC(=O)/C(C#N)=C1\N=C(NC(=O)c2cccs2)c2ccccc21)c1ccccc1 (centres undefined)	96	-9	4	110
Cc1cccc(/C=C\c2nc3ccccc3c(=O)[nH]2)c1	144*	39	-47	67
Cc1cc2nc(-c3ccc(SCC(=O)Nc4ccc(S(=O)(=O)NC5CC5)cc4)nc3)[nH]c2cc1C	147*	12	-52	92
O=C(Nc1ccccc1)Nc1ccc(Br)cc1F	130*	12	-33	89
COc1ccc(C(=O)CC(=O)C(=O)NCCc2cccc(C)c2)cc1	103	-3	-3	100
COCCNc1ncnc2c1cnn2-c1ccc(Cl)cc1	156*	25	-62	85
Cc1ccc(SCC(=O)Nc2ccc(N3CCOCC3)cc2)c(C)c1	96	0	2	106
COc1ccc(CCN(C)C(=O)CSc2nc3ncc(Cl)cc3[nH]2)cc1OC	94	-18	4	115
CCC(=O)N1CCN(c2ccc(NC(=O)c3ccc([N+](=O)[O-])o3)cc2)CC1	129*	23	-35	85
Cc1nn(-c2ccc(F)cc2)c(Cl)c1/C=C/C(=O)OCC(=O)Nc1c(F)c(F)c(F)c(F)c1F	106	-3	-6	106
Cn1ccnc1SCC(=O)c1cccc(Br)c1	113	-18	-14	121
Nc1c(C(=O)Nc2nc3ccccc3s2)sc2nc(-c3cccs3)ccc12	140*	18	-51	91
O=C(Nc1ccc(N2CCCCC2)cc1)c1ccc2ccccc2n1	144*	-27	-48	124
CC(O)CN=c1cc(-c2ccccc2)oc2ccc(Cl)cc12 (centres undefined)	134*	10	-37	95
Cc1cccc(NC(=O)c2c(O)c3cccc4c3n(c2=O)CC4)c1	101	-70	-1	158*
COc1cccc(NC(=O)COc2ccccc2C(N)=O)c1	134*	11	-43	93
O=C(COC(=O)c1cccs1)c1ccccc1	131*	0	-34	105
COc1cc(/C=N/NC(=O)c2ccccn2)cc2c1OCO2	129*	-6	-32	106
O=C(NC(Cc1ccccc1)C(=O)O)/C(=C/c1ccccc1)NC(=O)c1cccc(Br)c1 (centres undefined)	95	10	6	99
C[C@H](NC(N)=O)C(=O)Nc1ccc(OCc2ccccc2)cc1	132*	-7	-35	108
N/C(=N\OC(=O)Cc1ccccc1)c1ccccn1	115	1	-17	102
Cc1ccccc1C(=O)Nc1nnc(-c2ccco2)s1	59	69*	44*	42
SMILES	STAT1 act	STAT3 inh	STAT1 blocker	STAT3 act
CC(=O)c1cnc2cc(-c3ccc(Cl)cc3)nn2c1C	138*	6	-41	101
Cc1nc(-c2ccc(Cl)cc2)sc1C(=O)O	138*	-14	-43	113
Cc1occc1C(=O)N=Nc1c(O)n(C)c2ccccc12	149*	-25	-55	121
CCN(Cc1ccncc1)C(=O)CCc1nnc(CCc2ccc(OC)cc2)o1	104	-4	-7	106
Cc1ccc(NC(=O)C2C3CCCC2C3c2ccccc2)cc1 (centres undefined)	112	1	-14	99
Nc1ccc2nc(NC(=O)C3CCCCC3)sc2c1	146*	4	-49	101
COc1ccc(CCNC(=O)c2[nH]c(C)c(C(C)=O)c2C)cc1OC	99	11	1	93
C=CCN1C(=O)/C(=C2/Sc3ccc(OC)cc3N2C)SC1=Nc1cccc(O)c1	99	22	-1	85
Cc1ccc(C2CC2c2n[nH]c(=S)n2-c2cccc(Cl)c2)cc1 (centres undefined)	97	4	4	98
CCN(CC)C(=O)CSc1nc(-c2ccccc2)ccc1C#N	132*	12	-38	94
CCCC(=O)N1CCN(c2ccc(NC(=O)c3ccc([N+](=O)[O-])o3)cc2)CC1	148*	9	-56	96
COC(=O)c1[nH]c2ccc(C)cc2c1NC(=O)Oc1ccccc1	110	-5	-11	112
COc1ccc2nc3cccc(OC)c3nc2c1	129*	3	-32	99
Cc1ccc(C(=O)CSc2nnc(N)s2)c(C)c1	137*	8	-40	101
NC(=S)Nc1nc2ccccc2s1	134*	-55	-40	155*
O=C(NC(=S)Nc1nc2ccc(F)cc2s1)c1ccco1	130*	-69	-32	157*
CCCC(=O)N1CCN(c2ccc(NC(=O)c3ccc(Br)o3)cc2)CC1	104	13	-5	92
COc1ccc(N(C)S(=O)(=O)c2cccc(C(=O)OCC(=O)Nc3sc4c(c3C#N)CCCCC4)c2)cc1	87	5	14	94
O=C(O)c1cccc(-c2nc3ccccc3[nH]2)c1	50	65*	55*	44
COc1ccc(-n2nc(C(=O)NCC(=O)N3CCN(c4ccccn4)CC3)c3ccccc3c2=O)cc1	137*	-2	-41	105
O=C(CSc1ncn(-c2ccccc2)n1)c1cccs1	129*	15	-32	89
Cc1ccc2cc(/C=N/NC(=O)CN3CCCCC3)c(Cl)nc2c1	103	17	-5	87
CCNC(=S)N/N=C/c1cccc(OCc2c(F)cccc2Cl)c1	92	6	9	92
Cc1cc(C)c(C)c(N=Nc2nc3ccccc3n2C)c1C	107	21	-8	83
Cc1cc([N+](=O)[O-])ccc1N=Nc1c(N)[nH]n(-c2ccccc2)c1=O	104	3	-5	98
SMILES	STAT1 act	STAT3 inh	STAT1 blocker	STAT3 act
O=C(/C=C/c1cccs1)N1CCN(c2ccc(O)cc2)CC1	90	15	9	96
O=C1/C(=C\c2ccccc2)CCc2c1[nH]c1ccccc21	141*	5	-46	104
COc1ccccc1Nc1nc(N)nc(CSc2nccn2C)n1	109	5	-12	99
CCOC(=O)C(C)Sc1nc2c([nH]c3ccccc32)c(=O)n1C (centres undefined)	93	-21	7	120
Cc1nnc2ccc(-c3ccc(NC(=O)c4ccco4)cc3)nn12	97	30	3	79
Cc1c(Br)ccc(NC(=O)c2ccccc2[N+](=O)[O-])c1C	98	12	2	97
COc1ccc(-c2noc(CCC(=O)O)n2)cc1	108	15	-9	94
COc1cc(C)ccc1S(=O)(=O)n1nc(C)cc1C	98	16	2	91
O=C(O)c1ccc(Cl)c(S(=O)(=O)Nc2ccc3cn[nH]c3c2)c1	94	-33	5	135*
O=C(CC1S/C(=N/N=C/c2ccco2)NC1=O)Nc1cccc(Cl)c1Cl (centres undefined)	94	0	5	104
Nc1nnnn1/N=C/c1cccc(O)c1	104	-22	-5	130
CN=c1scc(-c2ccc(F)cc2)n1/N=C/c1ccc(O)c(O)c1	55	-4	47*	104
Cc1ccc2nc(NC(=O)c3ccccn3)sc2c1	19	98*	89*	15
O=C(NCCc1cccs1)C1CC(c2ccc([N+](=O)[O-])cc2)=NO1 (centres undefined)	144*	-12	-48	115
COc1ccc(-c2cc3nc(C)cc(C)n3n2)cc1	135*	-60	-37	156*
